# Measured values published in ChEMBL document CHEMBL3580585, “The synthesis of sulforaphane analogues and their protection effect against cisplatin induced cytotoxicity in kidney cells” (2014).
# Active and inactive are the calls of the source. No cut-off for these calls is given here.
# What was measured:
# [1] = test system: LLC-PK1; test: Renoprotective activity against cisplatin-induced cytotoxicity in pig LLC-PK1 cells assessed as cell survival at 2.5 uM after 24 hrs by WST-1 assay in presence of 25 uM cisplatin (reference value: 60%); format: functional, Sus scrofa
# Procedure, shortened: (§1)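 Pig kidney LLC-PK1 cells were given 25 µM cisplatin to cause oxidative stress, alongside test compound in dose-response format, up to 10 µM, or up to 2.5 µM for analogues toxic at high doses. Survival was read by WST-1 assay […]. Potency was taken as the concentration giving more than 60% cell survival.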
# [2] = test system: LLC-PK1; test: Renoprotective activity against cisplatin-induced cytotoxicity in pig LLC-PK1 cells assessed as increase in cell survival at >1 uM by cell imaging analysis in presence of 25 uM cisplatin; format: functional, cell-based; details: Sus scrofa
# [3] = test system: LLC-PK1; test: Renoprotective activity against cisplatin-induced cytotoxicity in pig LLC-PK1 cells assessed as decrease in apoptotic cells at 25 uM after 24 hrs by Tali image-based cytometer analysis in presence of cisplatin; format: functional, cell-based; details: Sus scrofa
# Procedure, shortened: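 LLC-PK1 cells were co-treated with cisplatin and test compound, then stained so that dead cells show red and apoptotic cells green. The percentage of apoptotic cells was counted on a Tali image-based cytometer.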
# [4] = test system: LLC-PK1; test: Renoprotective activity against cisplatin-induced cytotoxicity in pig LLC-PK1 cells assessed as decrease in phoshorylated JNK level by western blot analysis in presence of 25 uM cisplatin; format: functional, cell-based; details: Sus scrofa
# Procedure, shortened: (§2)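 LLC-PK1 cells were exposed to cisplatin together with several concentrations of test compound. Phospho-JNK, p53 and cleaved caspase-3 protein levels were measured 24 h after cisplatin treatment.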
# [5] = test system: LLC-PK1; test: Renoprotective activity against cisplatin-induced cytotoxicity in pig LLC-PK1 cells assessed as decrease in p53 level at 2.5 uM by western blot analysis in presence of 25 uM cisplatin; format: functional, cell-based; details: Sus scrofa; procedure, shortened: as §2
# [6] = test system: LLC-PK1; test: Renoprotective activity against cisplatin-induced cytotoxicity in pig LLC-PK1 cells assessed as decrease in cleaved caspase-3 level by western blot analysis in presence of 25 uM cisplatin; format: functional, cell-based; details: Sus scrofa; procedure, shortened: as §2
# [7] = test system: LLC-PK1; test: Renoprotective activity against cisplatin-induced cytotoxicity in pig LLC-PK1 cells assessed as cell survival at 10 uM after 24 hrs by WST-1 assay in presence of 25 uM cisplatin (reference value: 60%); format: functional, Sus scrofa; procedure, shortened: as §1
compound,measurement,setting,value
S=C=NCc1cccc(Cl)c1,Activity,[1],>80%
Oc1ccc(CCN=C=S)cc1,Activity,[1],>80%
S=C=NCCc1ccc(N=C=S)cc1,Activity,[1],>80%
S=C=NCC(c1ccccc1)c1ccccc1,Activity,[1],93%
same,Activity,[2],Active
same,Activity,[3],Active
same,Activity,[4],Dose-dependent effect
same,Activity,[5],Active
same,Activity,[6],Dose-dependent effect
C[S+]([O-])CCCCN=C=S (stereo not given) [SULFORAPHANE],Activity,[7],>77%
